In ChEMBL document CHEMBL1250442, “Inhibiting gene expression at transcription start sites in chromosomal DNA with antigene RNAs” (Nat Chem Biol, 2005):
Calls of active or inactive are those of the source. The rule behind the calls is not given here.

Assays:
T47D [1] = experiment: Inhibition of PR-A mRNA gene expression in human T47D cells at 100 nM by syber green assay; format: functional
Procedure, shortened: (§1)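 T47D cells plated at 80,000/well without antibiotics two days before Oligofectamine transfection with agRNA duplex (25 or 100 nM final); medium changed at 24 h, harvest day 5 unless stated otherwise. TRIzol total RNA; PR mRNA by real-time PCR with SYBR Green: 50 °C 2 min, 95 °C 10 min, 40 cycles 95 °C 15 s/60 °C 1 min.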

T47D [2] = experiment: Inhibition of PR-B gene expression in human T47D cells at 25 nM by syber green assay in presence of 10 nM estradiol; format: functional, cell-based
T47D [3] = experiment: Inhibition of PR-B gene expression in human T47D cells at 25 nM by syber green assay; format: functional; procedure, shortened: as §1
T47D [4] = experiment: Inhibition of PR-A gene expression in human T47D cells at 25 nM by syber green assay in presence of 10 nM estradiol; format: functional, cell-based
T47D [5] = experiment: Inhibition of PR-A gene expression in human T47D cells at 25 nM by syber green assay; format: functional; procedure, shortened: as §1
T47D [6] = experiment: Inhibition of PR-B mRNA gene expression in human T47D cells at 100 nM by syber green assay; format: functional
Procedure, shortened: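 T47D cells in RPMI-1640 with 10% FBS, NEAA, insulin, 37 °C, 5% CO2. Plated two days before transfection without antibiotics. Oligofectamine-mediated duplex RNA transfection at 100 nM final, medium changed at 24 h, harvest five days post-transfection. Total RNA extracted with TRIzol. hPR mRNA quantified by SYBR Green qPCR: 50 °C 2 min, 95 °C 10 min, then 40 cycles of 95 °C 15 s / 60 °C 1 min.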

Cc1cn(CC(=O)N(CCNC(=O)CN(CCNC(=O)CN(CCNC(=O)CN(CCNC(=O)CN(CCNC(=O)CN(CCNC(=O)CN(CCNC(=O)CN(CCNC(=O)CN(CCNC(=O)CN(CCNC(=O)CN(CCNC(=O)CN(CCNC(=O)CN(CCNC(=O)CN(CCNC(=O)CN(CCNC(=O)CN(CCNC(=O)CN(CCNC(=O)CN(CCNC(=O)CN(CCNC(=O)CN(CCNC(=O)CN(CCNC(=O)CN)C(=O)Cn2cnc3c(=O)[nH]c(N)nc32)C(=O)Cn2ccc(=O)[nH]c2=O)C(=O)Cn2ccc(N)nc2=O)C(=O)Cn2ccc(=O)[nH]c2=O)C(=O)Cn2cnc3c(=O)[nH]c(N)nc32)C(=O)Cn2cnc3c(=O)[nH]c(N)nc32)C(=O)Cn2ccc(N)nc2=O)C(=O)Cn2ccc(N)nc2=O)C(=O)Cn2cnc3c(N)ncnc32)C(=O)Cn2cnc3c(=O)[nH]c(N)nc32)C(=O)Cn2ccc(=O)[nH]c2=O)C(=O)Cn2ccc(N)nc2=O)C(=O)Cn2ccc(N)nc2=O)C(=O)Cn2cnc3c(N)ncnc32)C(=O)Cn2ccc(N)nc2=O)C(=O)Cn2cnc3c(N)ncnc32)C(=O)Cn2cnc3c(=O)[nH]c(N)nc32)C(=O)Cn2ccc(N)nc2=O)C(=O)Cn2ccc(=O)[nH]c2=O)C(=O)Cn2cc(C)c(=O)[nH]c2=O)CC(=O)O)c(=O)[nH]c1=O
inhibition at 0.1 µM (T47D [1]): 67% | inhibition (T47D [2]): Active | inhibition at 0.025 µM (T47D [3]): 73% | inhibition (T47D [4]): Active | inhibition at 0.025 µM (T47D [5]): 67% | inhibition at 0.1 µM (T47D [6]): 88%

Cc1cn(CC(=O)N(CCNC(=O)CN(CCNC(=O)CN(CCNC(=O)CN(CCNC(=O)CN(CCNC(=O)CN(CCNC(=O)CN(CCNC(=O)CN(CCNC(=O)CN(CCNC(=O)CN(CCNC(=O)CN(CCNC(=O)CN(CCNC(=O)CN(CCNC(=O)CN(CCNC(=O)CN(CCNC(=O)CN(CCNC(=O)CN(CCNC(=O)CN(CCNC(=O)CN(CCNC(=O)CN(CCNC(=O)CN)C(=O)Cn2cnc3c(N)ncnc32)C(=O)Cn2cnc3c(=O)[nH]c(N)nc32)C(=O)Cn2ccc(N)nc2=O)C(=O)Cn2ccc(=O)[nH]c2=O)C(=O)Cn2cnc3c(=O)[nH]c(N)nc32)C(=O)Cn2ccc(=O)[nH]c2=O)C(=O)Cn2ccc(N)nc2=O)C(=O)Cn2ccc(=O)[nH]c2=O)C(=O)Cn2cnc3c(=O)[nH]c(N)nc32)C(=O)Cn2cnc3c(=O)[nH]c(N)nc32)C(=O)Cn2ccc(N)nc2=O)C(=O)Cn2ccc(N)nc2=O)C(=O)Cn2cnc3c(N)ncnc32)C(=O)Cn2cnc3c(=O)[nH]c(N)nc32)C(=O)Cn2ccc(=O)[nH]c2=O)C(=O)Cn2ccc(N)nc2=O)C(=O)Cn2ccc(N)nc2=O)C(=O)Cn2cnc3c(N)ncnc32)C(=O)Cn2ccc(N)nc2=O)CC(=O)NCCN(CC(=O)NCC(=O)O)C(=O)Cn2cc(C)c(=O)[nH]c2=O)c(=O)[nH]c1=O
inhibition at 0.1 µM (T47D [1]): 63% | inhibition (T47D [2]): Active | inhibition at 0.025 µM (T47D [3]): 40% | inhibition (T47D [4]): Active | inhibition at 0.025 µM (T47D [5]): 34% | inhibition at 0.1 µM (T47D [6]): 87%

Cc1cn(CC(=O)N(CCNC(=O)CN(CCNC(=O)CN(CCNC(=O)CN(CCNC(=O)CN(CCNC(=O)CN(CCNC(=O)CN(CCNC(=O)CN(CCNC(=O)CN(CCNC(=O)CN(CCNC(=O)CN(CCNC(=O)CN(CCNC(=O)CN(CCNC(=O)CN(CCNC(=O)CN(CCNC(=O)CN(CCNC(=O)CN(CCNC(=O)CN(CCNC(=O)CN(CCNC(=O)CN(CCNC(=O)CN)C(=O)Cn2cnc3c(N)ncnc32)C(=O)Cn2cnc3c(N)ncnc32)C(=O)Cn2cnc3c(N)ncnc32)C(=O)Cn2cnc3c(=O)[nH]c(N)nc32)C(=O)Cn2ccc(N)nc2=O)C(=O)Cn2ccc(=O)[nH]c2=O)C(=O)Cn2cnc3c(=O)[nH]c(N)nc32)C(=O)Cn2ccc(=O)[nH]c2=O)C(=O)Cn2ccc(N)nc2=O)C(=O)Cn2ccc(=O)[nH]c2=O)C(=O)Cn2cnc3c(=O)[nH]c(N)nc32)C(=O)Cn2cnc3c(=O)[nH]c(N)nc32)C(=O)Cn2ccc(N)nc2=O)C(=O)Cn2ccc(N)nc2=O)C(=O)Cn2cnc3c(N)ncnc32)C(=O)Cn2cnc3c(=O)[nH]c(N)nc32)C(=O)Cn2ccc(=O)[nH]c2=O)C(=O)Cn2ccc(N)nc2=O)C(=O)Cn2ccc(N)nc2=O)CC(=O)NCCN(CC(=O)NCC(=O)O)C(=O)Cn2cc(C)c(=O)[nH]c2=O)c(=O)[nH]c1=O
inhibition at 0.1 µM (T47D [1]): < 20% | inhibition (T47D [2]): Active | inhibition at 0.025 µM (T47D [3]): < 20% | inhibition (T47D [4]): Active | inhibition at 0.025 µM (T47D [5]): < 20% | inhibition at 0.1 µM (T47D [6]): < 20%

Cc1cn(CC(=O)N(CCNC(=O)CN(CCNC(=O)CN(CCNC(=O)CN(CCNC(=O)CN(CCNC(=O)CN(CCNC(=O)CN(CCNC(=O)CN(CCNC(=O)CN(CCNC(=O)CN(CCNC(=O)CN(CCNC(=O)CN(CCNC(=O)CN(CCNC(=O)CN(CCNC(=O)CN(CCNC(=O)CN(CCNC(=O)CN(CCNC(=O)CN(CCNC(=O)CN(CCNC(=O)CN(CCNC(=O)CN(CCNC(=O)CN)C(=O)Cn2ccc(N)nc2=O)C(=O)Cn2ccc(=O)[nH]c2=O)C(=O)Cn2cnc3c(=O)[nH]c(N)nc32)C(=O)Cn2cnc3c(=O)[nH]c(N)nc32)C(=O)Cn2ccc(N)nc2=O)C(=O)Cn2ccc(N)nc2=O)C(=O)Cn2cnc3c(N)ncnc32)C(=O)Cn2cnc3c(=O)[nH]c(N)nc32)C(=O)Cn2ccc(=O)[nH]c2=O)C(=O)Cn2ccc(N)nc2=O)C(=O)Cn2ccc(N)nc2=O)C(=O)Cn2cnc3c(N)ncnc32)C(=O)Cn2ccc(N)nc2=O)C(=O)Cn2cnc3c(N)ncnc32)C(=O)Cn2cnc3c(=O)[nH]c(N)nc32)C(=O)Cn2ccc(N)nc2=O)C(=O)Cn2ccc(=O)[nH]c2=O)C(=O)Cn2cnc3c(=O)[nH]c(N)nc32)C(=O)Cn2ccc(=O)[nH]c2=O)C(=O)Cn2cc(C)c(=O)[nH]c2=O)CC(=O)O)c(=O)[nH]c1=O
inhibition at 0.1 µM (T47D [1]): 26% | inhibition (T47D [2]): Active | inhibition at 0.025 µM (T47D [3]): < 20% | inhibition (T47D [4]): Active | inhibition at 0.025 µM (T47D [5]): < 20% | inhibition at 0.1 µM (T47D [6]): 71%

Cc1cn(CC(=O)N(CCNC(=O)CN(CCNC(=O)CN(CCNC(=O)CN(CCNC(=O)CN(CCNC(=O)CN(CCNC(=O)CN(CCNC(=O)CN(CCNC(=O)CN(CCNC(=O)CN(CCNC(=O)CN(CCNC(=O)CN(CCNC(=O)CN(CCNC(=O)CN(CCNC(=O)CN(CCNC(=O)CN(CCNC(=O)CN(CCNC(=O)CN(CCNC(=O)CN(CCNC(=O)CN(CCNC(=O)CN)C(=O)Cn2cnc3c(=O)[nH]c(N)nc32)C(=O)Cn2ccc(=O)[nH]c2=O)C(=O)Cn2ccc(=O)[nH]c2=O)C(=O)Cn2cnc3c(N)ncnc32)C(=O)Cn2cnc3c(=O)[nH]c(N)nc32)C(=O)Cn2cnc3c(N)ncnc32)C(=O)Cn2cnc3c(N)ncnc32)C(=O)Cn2cnc3c(N)ncnc32)C(=O)Cn2cnc3c(=O)[nH]c(N)nc32)C(=O)Cn2ccc(N)nc2=O)C(=O)Cn2ccc(=O)[nH]c2=O)C(=O)Cn2cnc3c(=O)[nH]c(N)nc32)C(=O)Cn2ccc(=O)[nH]c2=O)C(=O)Cn2ccc(N)nc2=O)C(=O)Cn2ccc(=O)[nH]c2=O)C(=O)Cn2cnc3c(=O)[nH]c(N)nc32)C(=O)Cn2cnc3c(=O)[nH]c(N)nc32)C(=O)Cn2ccc(N)nc2=O)C(=O)Cn2ccc(N)nc2=O)CC(=O)NCCN(CC(=O)NCC(=O)O)C(=O)Cn2cc(C)c(=O)[nH]c2=O)c(=O)[nH]c1=O
inhibition at 0.1 µM (T47D [1]): < 20% | inhibition (T47D [2]): Active | inhibition at 0.025 µM (T47D [3]): < 20% | inhibition (T47D [4]): Active | inhibition at 0.025 µM (T47D [5]): < 20% | inhibition at 0.1 µM (T47D [6]): < 20%
